Sampled rows, rich in hits. Any-hit rate of the full collection: about 3.2%.
HTRA1 inhibitor – inhibitors of human serine peptidase HTRA1; inhibition, % at 5.96 µM; 340,000 compounds, 0.5% hits; recombinant HTRA1, FP-rhodamine activity-based probe, fluorescence polarization; in the data active means inhibition above about 36%;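 further: 0% = enzyme with DMSO and 100% = wells lacking enzyme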
Target sequence (Q92743 whole entry, looked up): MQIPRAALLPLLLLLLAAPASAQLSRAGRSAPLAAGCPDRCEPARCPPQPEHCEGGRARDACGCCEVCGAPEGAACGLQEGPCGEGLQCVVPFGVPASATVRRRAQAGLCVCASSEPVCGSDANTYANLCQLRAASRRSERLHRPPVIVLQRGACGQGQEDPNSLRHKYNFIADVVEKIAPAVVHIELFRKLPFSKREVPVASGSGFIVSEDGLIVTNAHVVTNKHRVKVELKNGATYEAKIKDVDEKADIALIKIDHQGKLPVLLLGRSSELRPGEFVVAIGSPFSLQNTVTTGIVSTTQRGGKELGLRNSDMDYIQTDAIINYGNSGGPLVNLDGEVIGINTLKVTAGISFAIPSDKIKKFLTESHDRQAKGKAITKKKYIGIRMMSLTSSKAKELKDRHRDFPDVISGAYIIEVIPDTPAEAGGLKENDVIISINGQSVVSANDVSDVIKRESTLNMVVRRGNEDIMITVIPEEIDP
rCAG binder – binds r(CAG) RNA repeats; inhibition, % at 3 µM; AID 651821; r(CAG) RNA repeat, TO-PRO-1 dye displacement fluorescence; 370,000 compounds, 1.3% hits;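 active means inhibition above the plate cutoff, the mean of all test compounds on that plate plus 3 SD, cut at about 35% in these data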;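 further: 0% = DMSO alone and 100% = 100 µM mitoxantrone as full dye displacement; higher means more dye released from RNA so lower well fluorescence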
LEDGF integ inh – blocks HIV-1 LEDGF/p75-dependent DNA integration; TR-FRET IN-LEDGF/p75 DNA integration, Eu/Cy5; inhibition, % at 3.7 µM; 370,000 compounds, 0.64% hits;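 active means inhibition above the screen-wide mean plus 3 SD, cut at about 13% in these data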;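 further: signal is the Cy5 over europium emission ratio at 671 and 618 nm; 0% = plate median of compound wells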
mABHD4 FP – inhibits mouse alpha/beta hydrolase domain 4; Q8VD66; purified mABHD4, FP-Rh probe fluorescence polarization; inhibition, % at 8.92 µM; 370,000 compounds, 0.54% hits; AID 720543;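 active means inhibition exceeding the mean over every tested compound plus 3 SD, cut at about 30% in these data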;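 further: 0% = plate median of compound wells and 100% = S159A mutant with DMSO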
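Doses – 8.92 µM, single dose · Material – wild-type mouse ABHD4 protein · Replication – single well per compound (singlicate) · Measure – percent inhibition of probe binding, normalized to plate controls · Schedule – 45 min compound pre-incubation plus 60 min probe step, 25 °C · Detection – fluorescence polarization with parallel and perpendicular emission, 525/598 nm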
PRMT1 FP inh – PRMT1 (human) inhibition, primary screen | Q99873 | recombinant PRMT1, activity-based probe fluorescence polarization | inhibition, % at 2.79 µM | 370,000 compounds, 1.3% hits;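 active means inhibition above about 21% made by adding two undisclosed values, limit read from the data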
DAGLB inhibitor – diacylglycerol lipase beta (human) inhibition; inhibition, % at 5.17 µM; 340,000 compounds, 0.059% hits; AID 504411; HEK293T DAGLB membrane lysate, EnzChek fluorogenic substrate; Q8NCG7; in the data active means inhibition above about 34%;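 further: 0% = enzyme with vehicle and 100% = wells lacking enzyme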
rCAG binder conf – r(CAG) RNA repeat binding, confirmation. shares compounds with rCAG binder. 4,300 compounds, 70% hits. TO-PRO-1 dye displacement fluorescence. inhibition, % at 3 µM;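 active means inhibition above a per-plate cutoff, the mean inhibition of sample wells plus 3 SD, cut at about 35% in these data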;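 further: loss of TO-PRO-1 fluorescence as compound displaces dye from 1x1 AA loop RNA; 0% = DMSO only wells and 100% = 100 µM mitoxantrone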
DNA CAG counter – DNA CAG dye complex inhibition counter-screen; shares compounds with rCAG binder; d(CAG) DNA oligo TO-PRO-1 dye displacement, fluorescence; 4,300 compounds, 94% hits; inhibition, % at 3 µM;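 active means inhibition above its plate's cutoff, the mean test-well inhibition plus 3 SD, cut at about 4.8% in these data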;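 further: 0% = DNA dye mix with DMSO and 100% = 100 µM mitoxantrone; hits displace the dye from DNA and so lower well fluorescence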
PRMT1 confirm – PRMT1 (human) inhibition, FP confirmation; recombinant His-PRMT1, activity-based probe fluorescence polarization; inhibition, % at 2.79 µM; shares compounds with PRMT1 FP inh; 3,300 compounds, 42% hits; AID 687036;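 active means mean inhibition across replicates above the hit cutoff derived for the earlier primary screen, cut at about 22% in these data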
Active calls of the source: *; · = not tested or not shown.

SMILES	HTRA1 inhibitor	rCAG binder	LEDGF integ inh	mABHD4 FP	PRMT1 FP inh	DAGLB inhibitor	rCAG binder conf	DNA CAG counter	PRMT1 confirm
Nc1ccccc1Sc1ccc(C(=O)c2ccccc2C(=O)O)cc1[N+](=O)[O-]	1	64*	5	-12	72*	13	48*	15*	19
Cc1noc(NS(=O)(=O)c2ccc(NC(=O)CSc3nc4ccccc4s3)cc2)c1C	-4	70*	-2	-7	40*	5	61*	25*	37*
O=C(NC1CCCC1)c1nc2c(nnn2Cc2cccc(Cl)c2)c(=O)[nH]1	-2	17	0	-3	2	3	·	·	·
CCSc1ccc(-c2ccco2)nn1	3	2	-1	3	3	-1	·	·	·
Cc1ccc(C(=O)Nc2cccc(C(=O)N/N=C/c3ccc(F)cc3)c2)cc1	-37	9	0	-37	3	-2	·	·	·
Cc1ccc(S(=O)(=O)N2[C@@H](c3ccc(C(C)(C)C)cc3)C(C(=O)O)=CC[C@H]2c2ccc3c(c2)OCO3)cc1	-61	83*	2	16	-2	18	82*	46*	·
CC(=O)Nc1ccc(S(=O)(=O)NCC(=O)OCC(=O)NCc2ccc3c(c2)OCO3)cc1	0	7	0	-2	0	1	·	·	·
CC(=O)N(c1ccc2oc(=O)sc2c1)S(=O)(=O)c1cccs1	3	30	-3	12	94*	12	·	·	57*
COc1cc(/C=C2/C(C)=C(C#N)c3nc(N)c(C#N)c(C)c32)ccc1OCC(=O)O	·	42*	3	21	27*	·	41*	17*	9
O=C(O)c1cc(-c2ccc(Cl)c(Cl)c2)n(-c2ccccc2)n1	-1	41*	2	10	-1	6	12	0	·
O=C(O)c1cccc(S(=O)(=O)Nc2ccc(OCc3ccccc3)cc2)c1	-12	41*	0	4	5	8	17	4	·
CCOC(=O)c1c(NS(=O)(=O)c2ccc(Br)cc2)sc2c1CCC2	15	68*	6	29	27*	9	80*	34*	13
CCS(=O)(=O)c1ccc(O)c(NC(=O)COc2ccc(OC)cc2)c1	1	-1	6	3	-2	3	·	·	·
O=C(CN1C(=O)/C(=C/c2ccco2)SC1=S)Nc1ccc(C(=O)O)c(O)c1	-17	93*	90*	-22	52*	10	85*	53*	35*
Cc1cccc(N2C(=O)c3cccc4cccc(c34)C2=O)c1	-7	-3	-2	-6	4	-4	·	·	·
O=C(CN1C(=O)/C(=C/c2ccco2)SC1=S)NC1CCS(=O)(=O)C1 (configuration not stated)	11	48*	55*	26	44*	5	19	9.4*	24*
CCN(CC)c1ccc(NC(=O)CCN2C(=O)c3ccccc3S2(=O)=O)c(C)c1	-5	0	-1	-1	-1	3	·	·	·
CCC1CCC(C(=O)NNC(=O)c2cc(-c3ccco3)[nH]n2)CC1 (configuration not stated)	0	46*	12	8	83*	2	4	2	2
COc1ccc(S(=O)(=O)Nc2cc(Sc3ncn[nH]3)c(O)c3ccccc23)cc1	·	43*	45*	28	96*	·	24	9.8*	87*
N#Cc1c(-c2cccc(Br)c2)cc(-c2ccco2)[nH]c1=O	15	51*	0	11	33*	13	45*	16*	10
C=Cn1c(C(=O)O)ccc1-c1ccc(CC)cc1	5	4	3	-4	0	2	·	·	·
CC(C)c1nnc(N2C(=O)C(O)=C(C(=O)c3cccs3)C2c2ccccc2)s1 (configuration not stated)	-10	-73	-5	-23	79*	-2	·	·	76*
COc1ccc(-c2nn(-c3ccccc3)cc2/C=N/Nc2cccc(C(=O)O)c2)cc1	-54	37*	2	-4	-4	-2	48*	20*	·
O=C(COC(=O)c1ccc(N2CCCC2=O)cc1)c1ccccc1	2	-1	-3	1	3	-3	·	·	·
CC(=O)n1nc(-c2ccncc2)nc1SCC(=O)Nc1cccc(Cl)c1	2	3	1	-1	-3	2	·	·	·
SMILES	HTRA1 inhibitor	rCAG binder	LEDGF integ inh	mABHD4 FP	PRMT1 FP inh	DAGLB inhibitor	rCAG binder conf	DNA CAG counter	PRMT1 confirm
O=C(CSc1nc2ccccc2nc1N1CCCCC1)N1CCN(S(=O)(=O)c2ccccc2)CC1	·	9	-2	0	7	·	·	·	·
CCc1nnc(NC(=O)c2cc(-c3ccco3)nc3ccccc23)s1	28	36*	9	7	26*	4	23	16*	12
N#Cc1c(C(F)(F)F)cc(-c2ccco2)nc1SCc1ccccn1	-36	37*	10	9	35*	-2	19	5.3*	-7
CN(C)Cc1csc(NC(=O)Nc2cccc(Cl)c2)n1	·	22	5	-1	-1	·	·	·	·
COc1ccccc1-n1c(COc2ccccc2-c2ccccc2)nnc1SCC(=O)c1c(N)n(C)c(=O)n(C)c1=O	-17	2	1	0	-1	1	·	·	·
C(=N\Nc1nc2ccccc2[nH]1)/c1ccc2ncccc2c1	8	7	-9	13	0	3	·	·	·
O=c1oc2ccccc2c(Nc2ccccc2O)c1[N+](=O)[O-]	1	3	-3	2	-1	1	·	·	·
COc1ccccc1N1CSC2=C(C#N)C(c3ccc(SC)cc3)CC(=O)N2C1 (configuration not stated)	1	40*	7	31*	39*	5	47*	19*	64*
CCc1sc(C(C2C(=O)CC(C)(C)CC2=O)C2C(=O)CC(C)(C)CC2=O)cc1[N+](=O)[O-]	-4	37*	5	9	48*	12	23	6.4*	50*
CCc1ccc(OCC(=O)Nc2nnc(-c3ccco3)s2)cc1	-5	52*	-2	-8	34*	-3	3	0	3
O=C(CSC(=S)N1CCCC1)N1CCN(S(=O)(=O)c2ccccc2F)CC1	7	-2	-1	-5	-3	-3	·	·	·
O=C(Nn1c(O)c(C=C2N=c3ccccc3=N2)sc1=S)c1ccccc1	-7	51*	4	-5	49*	6	23	9.6*	3
